Source: ChEMBL document CHEMBL3632600, “Novel arylalkylamine compounds exhibits potent selective antiparasitic activity against Leishmania major” (Bioorg Med Chem Lett, 2015)

Legend:
Leishmania major [1] = experiment: Antileishmanial activity against promastigote stage of Leishmania major Friedlin clone V1 assessed as parasite survival after 72 hrs by luciferase reporter gene assay; type: functional; conditions: Friedlin clone V1, 72 h, read-out: LD50 (the source's name)
Procedure, shortened: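 Luciferase-expressing L. major Friedlin clone V1 promastigotes exposed to compound for 72 h; Amphotericin B served as positive control. Lethality is expressed as LD50.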

LLC-MK2 = experiment: Cytotoxicity against monkey LLC-MK2 cells after 96 hrs by Alamar Blue assay; type: cell-based; conditions: Macaca mulatta, LLC-MK2, 96 h
Leishmania major [2] = experiment: Antileishmanial activity against promastigote stage of Leishmania major assessed as induction of intracellular reactive oxygen species generation at 3 uM preincubated for 24 hrs followed by H2DCFDA probe addition measured after 20 mins by fluorescence microplate reader analysis relative to vehicle-treated control; type: functional
Procedure, shortened: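 L. major promastigotes exposed 24 h (3 µM for the single-concentration read). H2DCFDA then added and incubated a further 20 min at 37 °C; fluorescence read on a microplate reader and expressed relative to 1% DMSO vehicle. Medium-only also served as negative control; hydrogen peroxide 100 µM as positive control.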

[3] = Cytotoxicity against mouse intraperitoneal macrophages after 48 hrs by Alamar Blue assay; type: cell-based; conditions: Peritoneal macrophage cell
U2OS = experiment: Cytotoxicity against human U2OS cells after 96 hrs by Alamar Blue assay; type: cell-based
RAW264.7 = experiment: Cytotoxicity against mouse Raw264.7 cells after 96 hrs by Alamar Blue assay; type: cell-based; conditions: RAW264.7, 96 h
Leishmania major [4] = experiment: Antileishmanial activity against amastigote stage of Leishmania major in starch-activated mouse intraperitoneal macrophages assessed as inhibition of intracellular parasite proliferation at 5 uM after 48 hrs by annexin-V 488/DAPI staining-based microplate confocal microscopic analysis relative to control; type: functional
Procedure, shortened: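 Macrophages infected 24 h after plating with L. major metacyclic promastigotes at 10 parasites per cell, then treated 48 h at 5 µM. Fixed, stained with annexin-V 488 and DAPI; infected cells (5 or more amastigotes per macrophage) and amastigotes counted by high-content confocal imaging. Negative control 1% DMSO; positive control amphotericin B 25 µM.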

Structure (SMILES)	LC50 (Leishmania major [1])	other results
CCOC(=O)c1ccc(NC2CCCCC2)c(N)c1	28.8 µM	IC50 (LLC-MK2): > 240 µM
CCOC(=O)c1ccc(NC2CCCCC2)c([N+](=O)[O-])c1	> 10 µM	
CCOC(=O)c1ccc(NC2CCOCC2)c(N)c1	> 10 µM	
Nc1cc(C(=O)OCCN2CCOCC2)ccc1NC1CCCCC1	> 10 µM	
CCOC(=O)c1cc(N)c(NC2CCCCC2)cc1F	> 10 µM	
CCOC(=O)c1ccc(N[C@H]2CC[C@H](N)CC2)c(N)c1	> 10 µM	
CCCCCCCCCCOC(=O)c1cc(N)c(NC2CCCCC2)cc1F	> 10 µM	
CCOC(=O)c1cnc(NC2CCCCC2)c(N)c1	> 10 µM	
CCOC(=O)c1ccc(NC2CCCCC2)c(NCc2ccccc2)c1	3.34 µM	fold change (FC) (Leishmania major [2]): 1.75; IC50 [3]: > 80 µM; IC50 (U2OS): > 80 µM; IC50 (RAW264.7): > 80 µM; inhibition at 5 µM (Leishmania major [4]): 80%
CCOC(=O)c1ccc(NC2CCCCC2)c(NCc2ccc(C#N)cc2)c1	> 10 µM	
CCOC(=O)c1ccc(NC2CCCCC2)c(NCc2ccc(C(=O)OC)cc2)c1	> 10 µM	
CCOC(=O)c1ccc(NC2CCCCC2)c(NCc2ccc([N+](=O)[O-])cc2)c1	> 10 µM	
CCOC(=O)c1ccc(NC2CCCCC2)c(NCc2ccccc2[N+](=O)[O-])c1	> 10 µM	
CCOC(=O)c1ccc(NC2CCCCC2)c(NCc2cccc(Cl)c2)c1	> 10 µM	
CCOC(=O)c1ccc(NC2CCCCC2)c(NCc2cccc(F)c2)c1	> 10 µM	
CCOC(=O)c1ccc(NC2CCCCC2)c(NCc2cc(F)cc(Br)c2)c1	> 10 µM	
CCOC(=O)c1ccc(NC2CCCCC2)c(NCc2ccc(F)c(C#N)c2)c1	> 10 µM	
CCOC(=O)c1ccc(NC2CCCCC2)c(NCc2ccc(OC)cc2)c1	> 10 µM	
CCOC(=O)c1ccc(NC2CCCCC2)c(NCc2cccc(OC)c2)c1	4.98 µM	
CCOC(=O)c1ccc(NC2CCC(C(C)(C)C)CC2)c(NCc2ccccc2)c1 (stereo not drawn)	> 10 µM	
CCOC(=O)c1ccc(NC2CCC(C(C)(C)C)CC2)c(NCc2ccncn2)c1 (stereo not drawn)	4.92 µM	
CCOC(=O)c1cc(NCc2ccncn2)c(NC2CCCCC2)cc1F	9.49 µM	
CCOC(=O)c1ccc(NC23CC4CC(CC(C4)C2)C3)c(NCc2ccccc2)c1	> 10 µM	
CCOC(=O)c1ccc(NC23CC4CC(CC(C4)C2)C3)c(NCc2ccncn2)c1	> 10 µM	
CCOC(=O)c1ccc(NC2CCCCC2)c(NC(=O)OC)c1	> 10 µM	
CCOC(=O)c1ccc(NC2CCCCC2)c(N(Cc2ccccc2)Cc2ccccc2)c1	> 10 µM	
O=C(O)c1ccc(NC2CCCCC2)c(NCc2ccccc2)c1	> 10 µM	
